In ChEMBL document CHEMBL1142488, “Synthesis of N-substituted 5-[2-(N-alkylamino)ethyl]dibenzo[c,h][1,6]naphthyridines as novel topoisomerase I-targeting antitumor agents” (Bioorg Med Chem, 2008):

Tests used:
[1] = Cytotoxicity against human RPMI8402 cells after MTT assay; type: functional, cell-based; conditions: RPMI 8402
Summary of the method: (§1)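 Suspension cultures at 37 °C, 5% CO2, in RPMI with 10% heat-inactivated FBS, 2 mM L-glutamine, penicillin and streptomycin. Continuous 4-day exposure to a range of drug concentrations, then MTT read-out to give IC50. Drug-free control included. At least two runs, six replicate wells each.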

[2] = tested on: P388; assay: Cytotoxicity against mouse P388 cells after MTT assay; type: functional, cell-based; summary of the method: as §1
[3] = Cytotoxicity against multidrug resistant human KBH5.0 cells overexpressing BCRP after MTT assay; type: functional, cell-based; conditions: KBH5.0 cell
Summary of the method: (§2)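 IC50 after continuous 4-day exposure to varying drug concentrations, with MTT read at the end of day 4. A drug-free control was included. At least two runs, each in six replicate wells.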

[4] = tested on: MDA-MB-435 (human); assay: Antitumor activity against human MDA-MB-435 cells xenografted in NCR/NU NU mouse assessed as tumor volume measured on day 21 initially dosed at 5 mg/kg, ip qd x 5/week for 1 week and was gradually increased to 7 mg/kg x 5/week schedule
[5] = biological target: T1, DNA topoisomerase 1 (Homo sapiens) (UniProt P11387); assay: Inhibition of human topoisomerase 1 mediated DNA cleavage assessed as effective drug concentration causing 10% YepG plasmid cleavage relative to camptothecin; conditions: in the assay text read “relative to topotecan” for “relative to camptothecin”
T1 sequence (whole entry): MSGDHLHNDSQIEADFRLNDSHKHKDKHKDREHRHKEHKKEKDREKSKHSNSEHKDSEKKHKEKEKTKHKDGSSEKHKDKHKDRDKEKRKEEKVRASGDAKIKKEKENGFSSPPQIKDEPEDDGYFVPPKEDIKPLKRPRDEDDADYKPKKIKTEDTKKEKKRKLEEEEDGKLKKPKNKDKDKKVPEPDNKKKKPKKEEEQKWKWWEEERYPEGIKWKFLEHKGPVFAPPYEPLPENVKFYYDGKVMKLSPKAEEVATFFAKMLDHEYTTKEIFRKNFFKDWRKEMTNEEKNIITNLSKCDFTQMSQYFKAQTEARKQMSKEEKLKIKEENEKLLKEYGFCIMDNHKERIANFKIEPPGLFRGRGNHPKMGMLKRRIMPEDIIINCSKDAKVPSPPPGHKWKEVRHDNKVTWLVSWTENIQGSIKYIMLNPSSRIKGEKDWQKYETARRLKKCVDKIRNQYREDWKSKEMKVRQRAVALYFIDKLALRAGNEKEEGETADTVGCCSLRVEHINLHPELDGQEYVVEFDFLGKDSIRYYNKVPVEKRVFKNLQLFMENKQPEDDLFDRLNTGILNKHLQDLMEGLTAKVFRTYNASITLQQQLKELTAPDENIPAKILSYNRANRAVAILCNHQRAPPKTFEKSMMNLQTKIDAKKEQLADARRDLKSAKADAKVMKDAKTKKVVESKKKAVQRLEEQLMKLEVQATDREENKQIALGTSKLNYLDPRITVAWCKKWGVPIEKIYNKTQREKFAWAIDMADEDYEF
Summary of the method: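 Stopped with SDS and proteinase K, 1 h at 37 °C. Alkali-denatured with NaOH/EDTA/sucrose/bromophenol blue, then run on neutral agarose gel.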

[6] = tested on: MDA-MB-435 (human); assay: Antitumor activity against human MDA-MB-435 cells xenografted in NCR/NU NU mouse assessed as tumor volume measured on day 28 initially dosed at 5 mg/kg, ip qd x 5/week for 1 week and was gradually increased to 7 mg/kg x 5/week schedule
[7] = Cytotoxicity against camptothecin-resistant human CPT-K5 cells after MTT assay; type: functional, cell-based; summary of the method: as §1
[8] = tested on: MDA-MB-435 (human); assay: Antitumor activity against human MDA-MB-435 cells xenografted in NCR/NU NU mouse assessed as tumor volume measured on day 49 initially dosed at 5 mg/kg, ip qd x 5/week for 1 week and was gradually increased to 7 mg/kg x 5/week schedule
[9] = tested on: MDA-MB-435 (human); assay: Antitumor activity against human MDA-MB-435 cells xenografted in NCR/NU NU mouse assessed as tumor volume measured on day 35 initially dosed at 5 mg/kg, ip qd x 5/week for 1 week and was gradually increased to 7 mg/kg x 5/week schedule
[10] = Cytotoxicity against multidrug resistant human KBV-1 cells overexpressing MDR1 after MTT assay; type: functional, cell-based; conditions: KB-V1; summary of the method: as §2
[11] = tested on: MDA-MB-435 (human); assay: Antitumor activity against human MDA-MB-435 cells xenografted in NCR/NU NU mouse assessed as tumor volume measured on day 42 initially dosed at 5 mg/kg, ip qd x 5/week for 1 week and was gradually increased to 7 mg/kg x 5/week schedule
[12] = tested on: MDA-MB-435 (human); assay: Antitumor activity against human MDA-MB-435 cells xenografted in NCR/NU NU mouse assessed as tumor volume measured on day 7 initially dosed at 5 mg/kg, ip qd x 5/week for 1 week and was gradually increased to 7 mg/kg x 5/week schedule
[13] = Cytotoxicity against camptothecin-resistant and TOP1 deficient mouse P388/CPT45 cells after MTT assay; type: functional, cell-based; conditions: P388CPT45; summary of the method: as §1
[14] = tested on: MDA-MB-435 (human); assay: Antitumor activity against human MDA-MB-435 cells xenografted in NCR/NU NU mouse assessed as tumor volume measured on day 14 initially dosed at 5 mg/kg, ip qd x 5/week for 1 week and was gradually increased to 7 mg/kg x 5/week schedule
[15] = tested on: MDA-MB-435 (human); assay: Antitumor activity against human MDA-MB-435 cells xenografted in NCR/NU NU mouse assessed as tumor volume measured on day 7 initially dosed at 1.5 mg/kg, ip qd x 3/5 days schedule; conditions: route intraperitoneal
[16] = tested on: MDA-MB-435 (Homo sapiens); assay: Antitumor activity against human MDA-MB-435 cells xenografted in NCR/NU NU mouse assessed as tumor volume measured on day 14 initially dosed at 1.5 mg/kg, ip qd x 3/5 days schedule; conditions: route intraperitoneal
[17] = tested on: MDA-MB-435 (Homo sapiens); assay: Antitumor activity against human MDA-MB-435 cells xenografted in NCR/NU NU mouse assessed as tumor volume measured on day 28 initially dosed at 1.5 mg/kg, ip qd x 3/5 days schedule; conditions: route intraperitoneal
[18] = tested on: MDA-MB-435 (Homo sapiens); assay: Antitumor activity against human MDA-MB-435 cells xenografted in NCR/NU NU mouse assessed as tumor volume measured on day 35 initially dosed at 1.5 mg/kg, ip qd x 3/5 days schedule; conditions: route intraperitoneal
[19] = tested on: MDA-MB-435 (Homo sapiens); assay: Antitumor activity against human MDA-MB-435 cells xenografted in NCR/NU NU mouse assessed as tumor volume measured on day 21 initially dosed at 1.5 mg/kg, ip qd x 3/5 days schedule; conditions: route intraperitoneal
[20] = Cytotoxicity against human KB3-1 cells after MTT assay; type: functional, cell-based; conditions: KB 3-1; summary of the method: as §2
[21] = tested on: MDA-MB-435 (Homo sapiens); assay: Antitumor activity against human MDA-MB-435 cells xenografted in NCR/NU NU mouse assessed as tumor volume measured on day 42 initially dosed at 1.5 mg/kg, ip qd x 3/5 days schedule; conditions: route intraperitoneal
[22] = tested on: MDA-MB-435 (Homo sapiens); assay: Antitumor activity against human MDA-MB-435 cells xenografted in NCR/NU NU mouse assessed as tumor volume measured on day 49 initially dosed at 1.5 mg/kg, ip qd x 3/5 days schedule; conditions: route intraperitoneal
[23] = tested on: MDA-MB-435 (human); assay: Antitumor activity against human MDA-MB-435 cells xenografted in NCR/NU NU mouse assessed as tumor volume measured on day 49 initially dosed at 5 mg/kg, ip qd x 5/week for 1 week and dose schedule adjusted to achieve total dose of 301 mg/kg
[24] = tested on: MDA-MB-435 (human); assay: Antitumor activity against human MDA-MB-435 cells xenografted in NCR/NU NU mouse assessed as tumor volume measured on day 7 initially dosed at 5 mg/kg, ip qd x 5/week for 1 week and dose schedule adjusted to achieve total dose of 301 mg/kg
[25] = tested on: MDA-MB-435 (human); assay: Antitumor activity against human MDA-MB-435 cells xenografted in NCR/NU NU mouse assessed as tumor volume measured on day 28 initially dosed at 5 mg/kg, ip qd x 5/week for 1 week and dose schedule adjusted to achieve total dose of 301 mg/kg
[26] = tested on: MDA-MB-435 (human); assay: Antitumor activity against human MDA-MB-435 cells xenografted in NCR/NU NU mouse assessed as tumor volume measured on day 42 initially dosed at 5 mg/kg, ip qd x 5/week for 1 week and dose schedule adjusted to achieve total dose of 301 mg/kg
[27] = tested on: MDA-MB-435 (human); assay: Antitumor activity against human MDA-MB-435 cells xenografted in NCR/NU NU mouse assessed as tumor volume measured on day 14 initially dosed at 5 mg/kg, ip qd x 5/week for 1 week and dose schedule adjusted to achieve total dose of 301 mg/kg
[28] = tested on: MDA-MB-435 (human); assay: Antitumor activity against human MDA-MB-435 cells xenografted in NCR/NU NU mouse assessed as tumor volume measured on day 35 initially dosed at 5 mg/kg, ip qd x 5/week for 1 week and dose schedule adjusted to achieve total dose of 301 mg/kg
[29] = tested on: MDA-MB-435 (human); assay: Antitumor activity against human MDA-MB-435 cells xenografted in NCR/NU NU mouse assessed as tumor volume measured on day 21 initially dosed at 5 mg/kg, ip qd x 5/week for 1 week and dose schedule adjusted to achieve total dose of 301 mg/kg

Activity [5] | SMILES | IC50 [1] [nM] | IC50 [2] [nM] | IC50 [3] [nM] | IC50 [7] [nM] | IC50 [10] [nM] | IC50 [13] [nM] | IC50 [20] [nM] | other results
0.1 | C#CCN(C)CCn1c(=O)c2cc(OC)c(OC)cc2c2cnc3cc4c(cc3c21)OCO4 | 8 | 20 | 34 | 4500 | 70 | 400 | – | Activity [4]: 218 mm3; Activity [6]: 284 mm3; Activity [8]: 433 mm3; Activity [9]: 317 mm3; Activity [11]: 358 mm3; Activity [12]: 144 mm3; Activity [14]: 167 mm3
0.3 | COc1cc2c(=O)n(CCN(C)C)c3c4cc5c(cc4ncc3c2cc1OC)OCO5 | 2 | – | 6 | 900 | 5 | 230 | 5 | Activity [15]: 120 mm3; Activity [16]: 123 mm³; Activity [17]: 158 mm³; Activity [18]: 175 mm³; Activity [19]: 145 mm³; Activity [21]: 189 mm³; Activity [22]: 242 mm3
0.3 | COc1cc2c(=O)n(CCN(C)CC(N)=O)c3c4cc5c(cc4ncc3c2cc1OC)OCO5 | 3 | 9 | 320 | 3500 | – | 390 | 10 | Activity [23]: 527 mm3; Activity [24]: 147 mm3; Activity [25]: 319 mm3; Activity [26]: 434 mm3; Activity [27]: 178 mm3; Activity [28]: 344 mm3; Activity [29]: 230 mm3
